The nature of test [1]: Inhibition of GAT mediated [3H]GABA uptake in rat brain synaptosomes. It is filed as subcellular.
The target in test [2] is Sodium- and chloride-dependent GABA transporter 1 (Mus musculus) (UniProt P31648). In words: Residual mouse GAT1-mediated [3H]GABA uptake expressed in human HEK cells at 100 uM. The note with it: HEK293.
Test [3] can be described thus: Inhibition of mouse GAT4-mediated [3H]GABA uptake expressed in human HEK cells. It is filed as cell-based. The following applies: HEK293. Summed up:
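Specific [3H]GABA uptake was measured at the murine transporter subtype, and results are given as pIC50 ± SEM from three independent experiments, each run in triplicate.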

Test [4] concerns the target Sodium- and chloride-dependent GABA transporter 1 (Mus musculus) (UniProt P31648). The test can be described thus: Residual mouse GAT1-mediated [3H]GABA uptake expressed in human HEK cells at 1 mM. The note with it: HEK293.
Test [5] addresses T1, GABA transporter 4 (Mus musculus) (UniProt P31650).
T1 sequence (whole entry): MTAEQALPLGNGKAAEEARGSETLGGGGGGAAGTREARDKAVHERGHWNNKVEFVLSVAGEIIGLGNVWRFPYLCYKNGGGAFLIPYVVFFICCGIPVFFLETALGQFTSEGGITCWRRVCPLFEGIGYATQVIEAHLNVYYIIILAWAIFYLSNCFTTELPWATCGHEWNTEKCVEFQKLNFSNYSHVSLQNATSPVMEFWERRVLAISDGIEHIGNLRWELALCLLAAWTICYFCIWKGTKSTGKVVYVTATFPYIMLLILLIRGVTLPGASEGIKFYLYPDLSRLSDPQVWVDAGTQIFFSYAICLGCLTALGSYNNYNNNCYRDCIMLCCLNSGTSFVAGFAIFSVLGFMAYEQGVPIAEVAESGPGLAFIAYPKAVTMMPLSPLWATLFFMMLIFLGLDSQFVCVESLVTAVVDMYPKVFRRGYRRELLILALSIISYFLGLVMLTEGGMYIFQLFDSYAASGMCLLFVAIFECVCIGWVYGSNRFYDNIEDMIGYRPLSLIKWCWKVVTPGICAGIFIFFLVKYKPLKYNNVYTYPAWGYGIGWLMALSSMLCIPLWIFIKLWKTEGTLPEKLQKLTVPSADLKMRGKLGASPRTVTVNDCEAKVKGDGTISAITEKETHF
In words: Residual mouse GAT4-mediated [3H]GABA uptake expressed in human HEK cells at 1 mM. The following applies: HEK293.

Test [6] deals with GABA transporter Slc6a13 (Mus musculus). In words: Residual mouse GAT3-mediated [3H]GABA uptake expressed in human HEK cells at 1 mM. The note with it: HEK293.
In test [7] the test system is betaine/GABA transporter BGT-1 (Slc6a12, Mus musculus). The test can be described thus: Residual mouse GAT2-mediated [3H]GABA uptake expressed in human HEK cells at 1 mM. The following applies: HEK293.
Another test concerns HEK293. In words: Residual mouse GAT4-mediated [3H]GABA uptake expressed in human HEK cells at 100 uM.
Test [8] has as its system betaine/GABA transporter BGT-1 (Slc6a12, Mus musculus). The test can be described thus: Residual mouse GAT2-mediated [3H]GABA uptake expressed in human HEK cells at 100 uM. The note with it: HEK293.
For test [9], the system named is GABA transporter Slc6a13 (Mus musculus). The test can be described thus: Residual mouse GAT3-mediated [3H]GABA uptake expressed in human HEK cells at 100 uM. The note with it: HEK293.
For test [10], the species on record is Mus musculus. In words: Selectivity ratio of IC50 for mouse GAT3 to IC50 for mouse GAT4.
The species named for test [11] is Mus musculus. The test can be described thus: Selectivity ratio of IC50 for mouse GAT3 to IC50 for mouse GAT1.

Here are results for 41 compounds from ChEMBL document CHEMBL1914421, “Aminomethyltetrazoles as potential inhibitors of the γ-aminobutyric acid transporters mGAT1-mGAT4: synthesis and biological evaluation” (Bioorg Med Chem, 2011).

Each structure is given as a SMILES string. Some results are limits rather than exact numbers.

Usually IC50 stands for the concentration needed to halve the response being measured. `C1=C(c2nnn[nH]2)CCNC1` returned an IC50 in test [1] of under 100 µM.
As a reminder, the residual activity is the signal under treatment as a percentage of the control signal. In the case of `C(CNCc1nnnn1C1CCCCC1)=C(c1ccccc1)c1ccccc1`, the residual activity in test [2] worked out at 62.9%. The compound also showed an IC50 in [3] of 51.3 µM.
As for `CC(C)(C)CC(C)(C)n1nnnc1CNCCN`, the residual activity turned out to be 133% in test [4], 92.5% in [5], 71.1% in test [6] and 142% in test [7].
Regarding `C(CCNCc1nnn[nH]1)=C(c1ccccc1)c1ccccc1`, the residual activity turned out to be 86.1% in test [2], 76.9% in [8] and 73.8% in [9]. In the test with HEK293, this compound showed a level, % of control of 101%.
Regarding `C1CN(Cc2nnn[nH]2)CCO1`, the residual activity in test [4] worked out at 90.6%; in test [5], 90.8%; in [6], 87.8%; in test [7] it was 88%.
For `CCCCNCc1nnn[nH]1`, the residual activity worked out at 105% in test [2], 65.3% in [8] and 74% in test [9]. Also, in the test on HEK293, the level, % of control stood at 71.5%.
Regarding `CC(C)(C)CC(C)(C)n1nnnc1CNCC(c1ccccc1)c1ccccc1`, the figures for the residual activity in test [2], in [8] and in test [9] were 83.3%, 63.5% and 53.8%, respectively. Also, in [3], the IC50 was 67.6 µM.
Take `C(CNCc1nnnn1Cc1ccccc1)=C(c1ccccc1)c1ccccc1`: the residual activity in test [2] was determined as 57.3%. For the same compound, in test [3], the IC50 was 41.7 µM.
Turning to `CC(C)(C)CC(C)(C)n1nnnc1CNC(c1ccccc1)c1ccccc1`, the results for the residual activity in [2] and in [8] were 85.6% and 81.4%, respectively. Further, in the test on HEK293, the level, % of control is 56.9%.
Regarding `c1ccc(Cn2nnnc2CNCC(c2ccccc2)c2ccccc2)cc1`, the results for the residual activity in test [2] and in test [8] were 72.4% and 67.1%, respectively. The same compound yielded a level, % of control with HEK293 of 52.3%.
In [1], `NCCc1nnn[nH]1` registered a concentration for half-maximal inhibition (IC50) of under 100 µM.
Take `c1ccc2c(c1)c1ccccc1n2CCCNCc1nnn[nH]1`: the residual activity was 86.3% in test [2], 81.6% in test [8] and 83.6% in [9]. In the test on HEK293, this compound came in with a level, % of control of 78.7%.
Taken in the same sequence, the figures for `c1ccc(C(CCNCc2nnn[nH]2)c2ccccc2)cc1` were 100%, 53.2%, 72.6% and 80.5%.
With `CC(C)(C)CC(C)(C)n1nnnc1CNCCC=C(c1ccccc1)c1ccccc1`, the residual activity stood at 75.4% in [2] and 54.9% in [8]. This compound also had an IC50 in [3] of 18.2 µM.
As for `c1ccc(C(CCCNCc2nnnn2C2CCCCC2)c2ccccc2)cc1`, the residual activity in test [2] came out at 70.6%. The level, % of control in the test on HEK293 turned out to be 43.2%.
`CC(C)(C)CC(C)(C)n1nnnc1CNCC=C(c1ccccc1)c1ccccc1`: the residual activity in [2] is 65.7%. Further, the midpoint of inhibition in [3], the IC50, lay at 26.3 µM.
As to `C(CNCc1nnn[nH]1)=C(c1ccccc1)c1ccccc1`, the residual activity in test [2] amounted to 80.5%; in test [8] it was 82%; in test [9], 46.2%. In the test on HEK293, this compound registered a level, % of control of 79.6%.
Take `c1ccc(Cn2nnnc2CNCCCC(c2ccccc2)c2ccccc2)cc1`: the residual activity in test [2] was found to be 68.1%. Besides, the level, % of control in the test on HEK293 came out at 49.6%.
On to `c1ccc(C(CCNCc2nnnn2C2CCCCC2)c2ccccc2)cc1`, for which the residual activity in test [2] is 54.6%. Further, it took 34.7 µM to reach half-maximal inhibition in [3] (IC50).
As for `CC(C)(C)CC(C)(C)n1nnnc1CN1CCNCC1`, the residual activity in test [2] was determined as 90.2%; in test [8], 106%; in test [9], 81.4%. The level, % of control in the test on HEK293 worked out at 78.4%.
For `c1ccc(C(CNCc2nnnn2C2CCCCC2)c2ccccc2)cc1`, the values for the residual activity in [2] and in [8] were 59.1% and 75.9%, respectively. The compound further showed a half-maximal inhibitory concentration (IC50) in test [3] of 44.7 µM.
For the compound `CC(C)(C)CC(C)(C)n1nnnc1CNCCC(c1ccccc1)c1ccccc1`, the residual activity in test [2] was determined as 70.7%; in test [8], 77.1%. In addition, in test [3], inhibition was half-maximal at 29.5 µM (IC50). Besides, the Ratio IC50 was found to be 4 in the test listed under Mus musculus [10] and 12 in the test listed under Mus musculus [11].
Regarding `CC(C)(C)CC(C)(C)n1nnnc1CNCCCn1c2ccccc2c2ccccc21`, the residual activity in [2] came to 75.1%; in test [8], 72.6%; in test [9], 68.8%. For the same compound, in the test with HEK293, the level, % of control was 59.7%.
Compound `NCCCc1nnn[nH]1` yielded an IC50 in [1] of under 100 µM.
Consider `NCCNCc1nnn[nH]1`, for which the residual activity in test [4] came to 81.7%; in [5], 60.7%; in test [6] it was 86.3%; in test [7], 80%.
Taken in the same sequence, the figures for `NCc1nnn[nH]1` were 85.1%, 78.9%, 66.5% and 59.4%.
As for `C1CN(Cc2nnn[nH]2)CCN1`, the residual activity stood at 90% in [4], 101% in test [5], 102% in test [6] and 75.4% in test [7].
Turning to `c1ccc(C(CNCc2nnn[nH]2)c2ccccc2)cc1`, the figures for the residual activity in test [2], in test [8] and in [9] were 48.2%, 85.8% and 63.5%, respectively. Also, in the test on HEK293, the level, % of control amounted to 71.2%.
Consider `NCC(=O)O`, for which the residual activity is 83.1% in [4] and 69.7% in test [5].
In test [1], `C1CNCC(c2nnn[nH]2)C1` (stereo unspecified) displayed an IC50 of under 100 µM.
Consider `CCCCNCc1nnnn1C(C)(C)CC(C)(C)C`, for which the residual activity in test [2] is 83.3%; in [8], 60.3%; in test [9] it was 49%. The compound also gave an IC50 in [3] of 49 µM.
With `C(CCNCc1nnnn1Cc1ccccc1)=C(c1ccccc1)c1ccccc1`, the residual activity in test [2] came to 69.4%; in test [8], 84.1%; in test [9], 53.5%. This compound displayed a level, % of control with HEK293 of 53.1%.
On to `c1ccc(C(NCc2nnnn2C2CCCCC2)c2ccccc2)cc1`, for which the residual activity in test [2] stood at 54.8%. It took 28.8 µM to reach half-maximal inhibition in test [3] (IC50).
Taken in the same sequence, the figures for `CC(C)(C)CC(C)(C)n1nnnc1CNCCCC(c1ccccc1)c1ccccc1` were 63.8% and 29.5 µM.
As to `c1ccc(Cn2nnnc2CNC(c2ccccc2)c2ccccc2)cc1`, the residual activity came to 81.1% in test [2] and 84.5% in test [8]. The level, % of control with HEK293 came out at 57.2%.
Take `C1CC(c2nnn[nH]2)CCN1`: in test [1], the IC50 was under 100 µM.
For the compound `CC(C)(C)CC(C)(C)n1nnnc1CN1CCOCC1`, the residual activity in [2] amounted to 73.4%; in [8] it was 99%; in test [9] it was 63.3%. Further, in the test on HEK293, the level, % of control is 90.5%.
Taken in the same sequence, the figures for `c1ccc(C(CCCNCc2nnn[nH]2)c2ccccc2)cc1` were 82%, 89.3%, 75.1% and 87.4%.
For `c1ccc(Cn2nnnc2CNCCC(c2ccccc2)c2ccccc2)cc1`, the residual activity in [2] came out at 73.9%; in test [8] it was 61.6%; in test [9] it was 51.7%. In test [3], this compound had an IC50 of 63.1 µM.
Consider `C(CCNCc1nnnn1C1CCCCC1)=C(c1ccccc1)c1ccccc1`, for which the residual activity came out at 64.5% in test [2] and 69.5% in test [8]. The compound also yielded a level, % of control with HEK293 of 58.2%.
For `c1ccc(C(NCc2nnn[nH]2)c2ccccc2)cc1`, the results for the residual activity in test [2], in [8] and in test [9] were 69.7%, 94.2% and 94.2%, respectively. In the test with HEK293, this compound gave a level, % of control of 85.4%.
